# In ChEMBL document CHEMBL1255443, “CEM-101 activity against Gram-positive organisms” (Antimicrob Agents Chemother, 2010):
# The source made the active and inactive calls.
# Key:
# Enterococcus faecalis [1] = test: Antimicrobial activity against Enterococcus faecalis ATCC 29212 after passaging with CEM-101 by broth microdilution method; format: functional
# Procedure, shortened: (§1)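 Multistep resistance selection by CLSI reference broth microdilution. The full content of the last well showing growth was resuspended in broth to a 0.5 McFarland standard, and 5 × 10^5 CFU/ml was used for the next MIC panel, repeated over 7 passage days. Reversion was checked by three consecutive drug-free agar passages, followed by a final broth microdilution MIC. A ≥8-fold MIC change from initial counted as significant resistance.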
# Enterococcus faecium [2] = test: Antimicrobial activity against Enterococcus faecium 067- after passaging with CEM-101 by broth microdilution method; format: functional; procedure, shortened: as §1
# Streptococcus pneumoniae [3] = test: Antimicrobial activity against Streptococcus pneumoniae 127-2273B after passaging with CEM-101 by broth microdilution method; format: functional; procedure, shortened: as §1
# Streptococcus mitis [4] = test: Antimicrobial activity against Streptococcus mitis 112-1885A after passaging with CEM-101 by broth microdilution method; format: functional; procedure, shortened: as §1
# Enterococcus faecalis [5] = test: Antimicrobial activity against Enterococcus faecalis 067-6633A after passaging with CEM-101 by broth microdilution method; format: functional; procedure, shortened: as §1
# Staphylococcus aureus [6] = test: Antimicrobial activity against Staphylococcus aureus ATCC 29213 after passaging with CEM-101 by broth microdilution method; format: functional; procedure, shortened: as §1
# Staphylococcus aureus [7] = test: Antimicrobial activity against Staphylococcus aureus 004-573D after passaging with CEM-101 by broth microdilution method; format: functional; procedure, shortened: as §1
# Streptococcus pneumoniae [8] = test: Antibacterial activity against Streptococcus pneumoniae 241B assessed as bacteriostatic by time kill study; format: functional, organism-based
# Procedure, shortened: (§2)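 Time-kill assay following earlier published methods. Each agent tested at 2×, 4× and 8× its MIC for the strain. Viable colony counts taken at 0, 2, 4, 8 and 24 h. Bactericidal activity defined as a ≥3 log10 CFU/ml drop from the starting inoculum within 24 h.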
# [9] = system: Staphylococcus epidermidis; test: Antibacterial activity against Staphylococcus epidermidis 2777A assessed as bactericidal at 8 times MIC in 24 hrs by time kill study
# Staphylococcus aureus [10] = test: Antimicrobial activity against Staphylococcus aureus 117-453D after passaging with CEM-101 by broth microdilution method; format: functional; procedure, shortened: as §1
# Enterococcus faecium [11] = test: Antimicrobial activity against Enterococcus faecium 086-15387A after passaging with CEM-101 by broth microdilution method; format: functional; procedure, shortened: as §1
# Streptococcus pyogenes [12] = test: Antimicrobial activity against Streptococcus pyogenes 088-11708A after passaging with CEM-101 by broth microdilution method; format: functional; procedure, shortened: as §1
# Moraxella catarrhalis = test: Antimicrobial activity against Moraxella catarrhalis 117-10142A after passaging with CEM-101 by broth microdilution method; format: functional; procedure, shortened: as §1
# Enterococcus faecalis [13] = test: Antibacterial activity against Enterococcus faecalis ATCC 29212 assessed as bacteriostatic by time kill study; format: functional, organism-based; procedure, shortened: as §2
# Staphylococcus aureus [14] = test: Antimicrobial activity against Staphylococcus aureus 024-11490A after passaging with CEM-101 by broth microdilution method; format: functional; procedure, shortened: as §1
# [15] = system: Staphylococcus epidermidis; test: Antimicrobial activity against Staphylococcus epidermidis 095-2777A by broth microdilution method
# Streptococcus pyogenes [16] = test: Antibacterial activity against Streptococcus pyogenes 088-11708A assessed as bactericidal at 2 times MIC in 24 hrs by time kill study; format: functional, organism-based; procedure, shortened: as §2
# Streptococcus pneumoniae [17] = test: Antibacterial activity against Streptococcus pneumoniae ATCC 49619 assessed as log cell killing at 8 times MIC in 24 hrs by time kill study; format: functional; procedure, shortened: as §2
# [18] = system: Staphylococcus haemolyticus; test: Antimicrobial activity against Staphylococcus haemolyticus 064-4090A after passaging with CEM-101 by broth microdilution method; format: functional; procedure, shortened: as §1
# [19] = system: Staphylococcus epidermidis; test: Antibacterial activity against Staphylococcus epidermidis 2777A assessed as bactericidal at 2 times MIC in 24 hrs by time kill study
# Streptococcus pyogenes [20] = test: Antibacterial activity against Streptococcus pyogenes 088-11708A assessed as bactericidal at 4 times MIC in 24 hrs by time kill study; format: functional, organism-based; procedure, shortened: as §2
# Streptococcus mitis [21] = test: Antimicrobial activity against Streptococcus mitis 051-4933A after passaging with CEM-101 by broth microdilution method; format: functional; procedure, shortened: as §1
# Staphylococcus aureus [22] = test: Antibacterial activity against Staphylococcus aureus ATCC 29213 assessed as bactericidal at 8 times MIC in 24 hrs by time kill study; format: functional, organism-based; procedure, shortened: as §2
# Streptococcus pneumoniae [23] = test: Antimicrobial activity against Streptococcus pneumoniae 075-241B after passaging with CEM-101 by broth microdilution method; format: functional; procedure, shortened: as §1
# Streptococcus pyogenes [24] = test: Antibacterial activity against Streptococcus pyogenes assessed as log cell killing at 8 times MIC in 24 hrs by time kill study; format: functional; procedure, shortened: as §2
# Staphylococcus aureus [25] = test: Antibacterial activity against Staphylococcus aureus ATCC 29213 assessed as log cell killing at 8 times MIC in 24 hrs by time kill study; format: functional; procedure, shortened: as §2
# Streptococcus pyogenes [26] = test: Antibacterial activity against Streptococcus pyogenes 088-11708A assessed as bactericidal at 8 times MIC in 24 hrs by time kill study; format: functional, organism-based; procedure, shortened: as §2
# Staphylococcus aureus [27] = test: Antimicrobial activity against Staphylococcus aureus NRS384 after passaging with CEM-101 by broth microdilution method; format: functional; procedure, shortened: as §1
# Staphylococcus aureus [28] = test: Antimicrobial activity against Staphylococcus aureus 117-472D after passaging with CEM-101 by broth microdilution method; format: functional; procedure, shortened: as §1
# [29] = system: Staphylococcus epidermidis; test: Antibacterial activity against Staphylococcus epidermidis assessed as log cell killing at 8 times MIC in 24 hrs by time kill study; format: functional; procedure, shortened: as §2
# Streptococcus pneumoniae [30] = test: Antimicrobial activity against Streptococcus pneumoniae 063-1085A after passaging with CEM-101 by broth microdilution method; format: functional; procedure, shortened: as §1
# Enterococcus faecalis [31] = test: Antimicrobial activity against Enterococcus faecalis 061-6556A after passaging with CEM-101 by broth microdilution method; format: functional; procedure, shortened: as §1
# Streptococcus pyogenes [32] = test: Antimicrobial activity against Streptococcus pyogenes 117-1612A after passaging with CEM-101 by broth microdilution method; format: functional; procedure, shortened: as §1
# Haemophilus influenzae = test: Antimicrobial activity against Haemophilus influenzae ATCC 49247 after passaging with CEM-101 by broth microdilution method; format: functional; procedure, shortened: as §1
# [33] = system: Staphylococcus epidermidis; test: Antibacterial activity against Staphylococcus epidermidis 2777A assessed as bactericidal at 4 times MIC in 24 hrs by time kill study
# Staphylococcus aureus [34] = test: Antibacterial activity against Staphylococcus aureus ATCC 29213 assessed as bactericidal at 4 times MIC in 24 hrs by time kill study; format: functional, organism-based; procedure, shortened: as §2
# Streptococcus pneumoniae [35] = test: Antimicrobial activity against Streptococcus pneumoniae ATCC 49619 after passaging with CEM-101 by broth microdilution method; format: functional; procedure, shortened: as §1
# Staphylococcus aureus [36] = test: Antibacterial activity against Staphylococcus aureus ATCC 29213 assessed as bactericidal at 2 times MIC in 24 hrs by time kill study; format: functional, organism-based; procedure, shortened: as §2
# Streptococcus mitis [37] = test: Antibacterial activity against Streptococcus mitis 112-1885A assessed as bactericidal at 4 times MIC in 24 hrs by time kill study; format: functional, organism-based; procedure, shortened: as §2
# [38] = system: Staphylococcus epidermidis; test: Antibacterial activity against Staphylococcus epidermidis 2777A assessed as bacteriostatic by time kill study
# Streptococcus mitis [39] = test: Antibacterial activity against Streptococcus mitis 112-1885A assessed as bactericidal at 8 times MIC in 24 hrs by time kill study; format: functional, organism-based; procedure, shortened: as §2
# Streptococcus mitis [40] = test: Antibacterial activity against Streptococcus mitis 112-1885A assessed as bactericidal at 2 times MIC in 24 hrs by time kill study; format: functional, organism-based; procedure, shortened: as §2
# Streptococcus pneumoniae [41] = test: Antibacterial activity against Streptococcus pneumoniae ATCC 49619 assessed as bactericidal at 2 times MIC in 24 hrs by time kill study; format: functional, organism-based; procedure, shortened: as §2
# Streptococcus pyogenes [42] = test: Antibacterial activity against Streptococcus pyogenes 117-1612A assessed as bactericidal at 8 times MIC in 24 hrs by time kill study; format: functional, organism-based; procedure, shortened: as §2
# Streptococcus pneumoniae [43] = test: Antibacterial activity against Streptococcus pneumoniae ATCC 49619 assessed as bactericidal at 8 times MIC in 24 hrs by time kill study; format: functional, organism-based; procedure, shortened: as §2
# Streptococcus pneumoniae [44] = test: Antibacterial activity against Streptococcus pneumoniae ATCC 49619 assessed as bactericidal at 4 times MIC in 24 hrs by time kill study; format: functional, organism-based; procedure, shortened: as §2
smiles,measurement,setting,value
CC[C@H]1OC(=O)[C@@](C)(F)C(=O)[C@H](C)[C@@H](O[C@@H]2O[C@H](C)C[C@H](N(C)C)[C@H]2O)[C@](C)(OC)C[C@@H](C)C(=O)[C@H](C)[C@H]2N(CCCCn3cc(-c4cccc(N)c4)nn3)C(=O)O[C@]12C [SOLITHROMYCIN],MIC,Enterococcus faecalis [1],0.03 µg/mL
same,MIC,Enterococcus faecium [2],0.06 µg/mL
same,MIC,Streptococcus pneumoniae [3],0.06 µg/mL
same,MIC,Streptococcus mitis [4],≤ 0.008 µg/mL
same,MIC,Enterococcus faecalis [5],2 µg/mL
same,MIC,Staphylococcus aureus [6],0.06 µg/mL
same,MIC,Staphylococcus aureus [7],0.12 µg/mL
same,Activity,Streptococcus pneumoniae [8],Active
same,Activity,[9],Active
same,MIC,Staphylococcus aureus [10],0.12 µg/mL
same,MIC,Enterococcus faecium [11],1 µg/mL
same,MIC,Streptococcus pyogenes [12],0.06 µg/mL
same,MIC,Moraxella catarrhalis,0.12 µg/mL
same,Activity,Enterococcus faecalis [13],Active
same,MIC,Staphylococcus aureus [14],0.12 µg/mL
same,MIC,[15],0.12 µg/mL
same,Activity,Streptococcus pyogenes [16],Active
same,Activity,Streptococcus pneumoniae [17],>=3 log10CFU/ml
same,MIC,[18],0.12 µg/mL
same,Activity,[19],Active
same,Activity,Streptococcus pyogenes [20],Active
same,MIC,Streptococcus mitis [21],0.12 µg/mL
same,Activity,Staphylococcus aureus [22],Active
same,MIC,Streptococcus pneumoniae [23],0.015 µg/mL
same,Activity,Streptococcus pyogenes [24],>=3 log10CFU/ml
same,Activity,Staphylococcus aureus [25],>=3 log10CFU/ml
same,Activity,Streptococcus pyogenes [26],Active
same,MIC,Staphylococcus aureus [27],0.12 µg/mL
same,MIC,Staphylococcus aureus [28],0.12 µg/mL
same,Activity,[29],>=3 log10CFU/ml
same,MIC,Streptococcus pneumoniae [30],0.015 µg/mL
same,MIC,Enterococcus faecalis [31],0.06 µg/mL
same,MIC,Streptococcus pyogenes [32],0.015 µg/mL
same,MIC,Haemophilus influenzae,2 µg/mL
same,Activity,[33],Active
same,Activity,Staphylococcus aureus [34],Active
same,MIC,Streptococcus pneumoniae [35],0.008 µg/mL
same,Activity,Staphylococcus aureus [36],Active
CC[C@H]1OC(=O)[C@H](C)[C@@H](O[C@H]2C[C@@](C)(OC)[C@@H](O)[C@H](C)O2)[C@H](C)[C@@H](O[C@@H]2O[C@H](C)C[C@H](N(C)C)[C@H]2O)[C@](C)(OC)C[C@@H](C)C(=O)[C@H](C)[C@@H](O)[C@]1(C)O [CLARITHROMYCIN],Activity,Staphylococcus aureus [22],Active
CC[C@H]1OC(=O)[C@H](C)C(=O)[C@H](C)[C@@H](O[C@@H]2O[C@H](C)C[C@H](N(C)C)[C@H]2O)[C@](C)(OC)C[C@@H](C)C(=O)[C@H](C)[C@H]2N(CCCCn3cnc(-c4cccnc4)c3)C(=O)O[C@]12C,Activity,Streptococcus mitis [37],Active
same,Activity,[38],Active
same,Activity,Streptococcus mitis [39],Active
same,Activity,Staphylococcus aureus [22],Active
same,Activity,Streptococcus mitis [40],Active
CC[C@H]1OC(=O)[C@H](C)[C@@H](O[C@H]2C[C@@](C)(OC)[C@@H](O)[C@H](C)O2)[C@H](C)[C@@H](O[C@@H]2O[C@H](C)C[C@H](N(C)C)[C@H]2O)[C@](C)(O)C[C@@H](C)C(=O)[C@H](C)[C@@H](O)[C@]1(C)O,Activity,Streptococcus pneumoniae [41],Active
same,Activity,Streptococcus pyogenes [42],Active
same,Activity,Streptococcus pneumoniae [43],Active
same,Activity,Staphylococcus aureus [22],Active
same,Activity,Streptococcus pneumoniae [44],Active
